The test system of series [1] is Plasma. The experiment in a line: (§1) Metabolic stability in mouse plasma assessed as compound remaining at 1 uM after 24 hrs by LC-MS/MS analysis. The format is ADME, cell-free. The settings on record: 24 h, 1 µM. The procedure, abridged:
(§2)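 A 30 mM DMSO stock was diluted to 100 µM in acetonitrile, then spiked into thawed mouse plasma (1 µM final) and incubated at 37 °C. Aliquots were precipitated in acetonitrile containing buspirone, shaken 5 min and centrifuged at 4000g for 10 min. Supernatant was analysed by LC-MS/MS. Percent remaining = concentration at each time / t0 concentration × 100; mean of at least three experiments.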

A further series deals with Estrogen receptor beta (Homo sapiens, UniProt Q92731). The experiment in a line: Inhibition of human estrogen receptor beta.
Estrogen receptor beta, sequence (Q92731 whole entry): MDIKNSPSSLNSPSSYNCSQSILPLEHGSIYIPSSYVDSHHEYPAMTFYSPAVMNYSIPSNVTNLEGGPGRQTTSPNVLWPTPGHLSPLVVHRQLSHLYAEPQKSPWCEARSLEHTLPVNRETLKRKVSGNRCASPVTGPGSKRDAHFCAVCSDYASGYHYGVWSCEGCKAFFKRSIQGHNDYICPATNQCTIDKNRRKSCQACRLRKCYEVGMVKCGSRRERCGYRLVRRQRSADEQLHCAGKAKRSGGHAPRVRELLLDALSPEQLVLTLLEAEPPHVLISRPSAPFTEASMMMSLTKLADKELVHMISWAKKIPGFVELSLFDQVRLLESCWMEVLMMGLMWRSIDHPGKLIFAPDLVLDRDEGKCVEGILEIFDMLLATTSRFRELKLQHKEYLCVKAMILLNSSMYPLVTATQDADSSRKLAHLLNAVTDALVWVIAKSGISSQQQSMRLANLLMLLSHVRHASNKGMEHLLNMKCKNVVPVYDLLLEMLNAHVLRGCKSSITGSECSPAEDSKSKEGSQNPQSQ
Series [2] has as its target T1, Peroxisome proliferator-activated receptor alpha (Homo sapiens, UniProt Q07869).
T1 sequence (Q07869 whole entry): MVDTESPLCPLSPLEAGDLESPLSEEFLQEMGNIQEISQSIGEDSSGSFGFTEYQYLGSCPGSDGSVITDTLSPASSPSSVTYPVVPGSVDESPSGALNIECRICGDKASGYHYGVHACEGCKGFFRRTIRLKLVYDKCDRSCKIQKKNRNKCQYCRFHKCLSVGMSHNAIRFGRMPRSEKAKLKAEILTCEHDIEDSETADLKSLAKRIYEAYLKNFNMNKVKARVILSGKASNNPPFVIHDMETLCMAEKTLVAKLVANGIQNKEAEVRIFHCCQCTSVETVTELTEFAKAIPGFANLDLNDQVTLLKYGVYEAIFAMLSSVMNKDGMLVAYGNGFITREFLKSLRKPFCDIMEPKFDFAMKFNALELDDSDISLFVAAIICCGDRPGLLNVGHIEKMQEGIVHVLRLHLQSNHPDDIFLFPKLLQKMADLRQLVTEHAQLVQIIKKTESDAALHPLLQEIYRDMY
The experiment in a line: Agonist activity at human PPAR-alpha.

The next series deals with Mus musculus. The experiment in a line: Reduction in plasma FGF21 level in C57Bl/6 mouse at 30 mg/kg, ip administered for 4 days followed by fasting for last 48 hrs measured 4 hrs post last dose by ELISA. The format is functional, organism-based. More on the design: dose 30 mg/kg. The procedure, abridged: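 C57Bl/6 mice received intraperitoneal drug or saline vehicle daily for four days, with 48 h fasting starting on day 2. Four hours after the final dose, blood was taken by terminal cardiac puncture into EDTA. Plasma FGF21 was measured by ELISA and compared against vehicle by t test.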
(An ELISA detects its analyte on a solid surface through an enzyme-linked reagent.)

Series [3] deals with T2, Peroxisome proliferator-activated receptor gamma (Homo sapiens, UniProt P37231).
T2 sequence (P37231 whole entry): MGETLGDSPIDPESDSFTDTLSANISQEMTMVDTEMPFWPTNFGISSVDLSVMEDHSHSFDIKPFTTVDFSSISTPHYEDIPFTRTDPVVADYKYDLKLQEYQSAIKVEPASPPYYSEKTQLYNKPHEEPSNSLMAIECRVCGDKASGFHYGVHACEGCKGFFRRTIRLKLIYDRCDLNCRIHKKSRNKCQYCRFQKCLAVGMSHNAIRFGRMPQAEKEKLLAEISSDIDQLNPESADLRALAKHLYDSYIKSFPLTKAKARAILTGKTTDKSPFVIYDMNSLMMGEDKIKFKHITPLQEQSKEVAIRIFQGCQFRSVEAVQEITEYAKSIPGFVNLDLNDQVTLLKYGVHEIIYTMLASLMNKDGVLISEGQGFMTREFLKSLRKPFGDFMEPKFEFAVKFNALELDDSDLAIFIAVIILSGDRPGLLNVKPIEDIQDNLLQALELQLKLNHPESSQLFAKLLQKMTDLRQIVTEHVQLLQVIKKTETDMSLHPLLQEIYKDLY
The experiment in a line: Inhibition of human PPAR-gamma.

Series [4] can be described thus: Cmax in CD-1 mouse at 30 mg/kg, ip after 1 hr. On the set-up: dose 30 mg/kg, route intraperitoneal. The note with it: in vivo. The format is ADME, organism-based. The procedure, abridged: (§3)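 Mouse pharmacokinetics in CD1 mice given a single intraperitoneal dose of 30 mpk, formulated in saline or in 98% saline/2% tween.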
The target of the next series is T3, Glucocorticoid receptor (Homo sapiens, UniProt P04150).
T3 sequence (P04150 whole entry): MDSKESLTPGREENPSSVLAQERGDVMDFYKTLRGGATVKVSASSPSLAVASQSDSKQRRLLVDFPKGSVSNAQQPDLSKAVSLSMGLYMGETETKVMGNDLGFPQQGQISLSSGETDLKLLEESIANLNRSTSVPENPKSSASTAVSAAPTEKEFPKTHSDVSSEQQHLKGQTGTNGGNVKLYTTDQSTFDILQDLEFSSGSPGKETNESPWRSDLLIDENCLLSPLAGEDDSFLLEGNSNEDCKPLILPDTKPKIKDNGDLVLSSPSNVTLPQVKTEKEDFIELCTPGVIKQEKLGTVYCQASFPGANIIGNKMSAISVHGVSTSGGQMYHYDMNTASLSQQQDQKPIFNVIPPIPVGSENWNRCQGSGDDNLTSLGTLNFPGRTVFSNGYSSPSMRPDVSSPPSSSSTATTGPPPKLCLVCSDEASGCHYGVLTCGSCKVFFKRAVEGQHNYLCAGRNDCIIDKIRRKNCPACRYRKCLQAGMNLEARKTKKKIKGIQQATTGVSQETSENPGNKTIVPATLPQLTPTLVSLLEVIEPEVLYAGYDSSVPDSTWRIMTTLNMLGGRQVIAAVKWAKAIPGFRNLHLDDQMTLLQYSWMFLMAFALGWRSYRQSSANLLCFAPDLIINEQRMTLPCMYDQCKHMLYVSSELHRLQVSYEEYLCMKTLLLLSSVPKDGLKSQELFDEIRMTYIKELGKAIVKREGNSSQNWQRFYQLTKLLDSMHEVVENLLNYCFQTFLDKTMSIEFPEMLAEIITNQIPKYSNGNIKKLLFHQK
The experiment in a line: Inhibition of human glucocorticoid receptor.

Series [5] has as its target T4, Thyroid hormone receptor beta (Homo sapiens, UniProt P10828).
T4 sequence (P10828 whole entry): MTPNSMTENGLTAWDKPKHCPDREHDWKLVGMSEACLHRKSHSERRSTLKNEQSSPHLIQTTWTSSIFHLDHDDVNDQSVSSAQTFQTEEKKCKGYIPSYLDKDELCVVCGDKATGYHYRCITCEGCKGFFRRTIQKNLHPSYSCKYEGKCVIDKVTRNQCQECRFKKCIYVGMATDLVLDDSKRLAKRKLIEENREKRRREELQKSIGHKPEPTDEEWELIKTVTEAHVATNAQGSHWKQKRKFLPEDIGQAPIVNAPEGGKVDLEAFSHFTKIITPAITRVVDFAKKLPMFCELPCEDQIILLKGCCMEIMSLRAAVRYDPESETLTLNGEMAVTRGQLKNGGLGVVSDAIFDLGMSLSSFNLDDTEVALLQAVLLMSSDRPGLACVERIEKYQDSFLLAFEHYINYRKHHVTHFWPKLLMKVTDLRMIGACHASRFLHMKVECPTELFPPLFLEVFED
The experiment in a line: Inhibition of human thyroid hormone receptor-beta.

Series [6] has as its target T1, Peroxisome proliferator-activated receptor alpha. The experiment in a line: Antagonist activity at GST-tagged PPAR-alpha (unknown origin) assessed as inhibition of GW7647-induced effect after 2 hrs by TR-FRET assay. (TR-FRET usually uses a lanthanide donor and a delayed reading to cut background.)
Series [7] can be described thus: AUC in CD-1 mouse at 30 mg/kg, ip. In kind it is ADME, organism-based. More on the design: dose 30 mg/kg, route intraperitoneal. The settings on record: plasma. The procedure, abridged:
as §3

The target of series [8] is T5, Peroxisome proliferator-activated receptor delta (Homo sapiens, UniProt Q03181).
T5 sequence (Q03181 whole entry): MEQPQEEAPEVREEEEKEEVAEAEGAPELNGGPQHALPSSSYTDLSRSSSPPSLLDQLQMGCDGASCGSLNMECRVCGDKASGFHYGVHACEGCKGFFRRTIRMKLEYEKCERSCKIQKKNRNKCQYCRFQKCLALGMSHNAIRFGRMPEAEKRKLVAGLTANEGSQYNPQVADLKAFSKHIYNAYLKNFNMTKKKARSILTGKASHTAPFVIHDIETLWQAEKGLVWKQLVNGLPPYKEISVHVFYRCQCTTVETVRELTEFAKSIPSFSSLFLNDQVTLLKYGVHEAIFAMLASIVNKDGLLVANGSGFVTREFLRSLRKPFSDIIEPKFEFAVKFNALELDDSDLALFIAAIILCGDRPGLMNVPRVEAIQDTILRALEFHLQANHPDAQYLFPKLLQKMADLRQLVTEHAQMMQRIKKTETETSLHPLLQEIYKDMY
The experiment in a line: Inhibition of human PPAR-delta.

A short description of series [9]: Solubility of the compound in aqueous buffer at pH 7.4 after 24 hrs by LC-MS/MS analysis. In kind it is physicochemical. The procedure, abridged: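 Compound from a 10 mM DMSO stock was added to pH 7.4 buffer, vortexed 2 min, then shaken on an orbital shaker for 24 h at room temperature. Samples were then vacuum-filtered through a polycarbonate membrane before measurement.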

Series [10] has as its target T1, Peroxisome proliferator-activated receptor alpha. The experiment in a line: Antagonist activity at human PPAR-alpha assessed as inhibition of GW7647-induced effect after overnight incubation by cell-based luciferase reporter gene assay. On the technique in general: A reporter such as luciferase makes a cellular process visible.
For series [11], the system named is Plasma. The experiment in a line: Drug level in mouse plasma treated with 1 uM 5 after 24 hrs by LC-MS/MS analysis. In kind it is ADME, cell-free.
Series [12] is described as follows: as §1. The settings on record: read-out: Stability. In kind it is ADME, cell-free. An outline of the steps:
as §2

Usually IC50 stands for the concentration at which inhibition is half-maximal. One may read the EC50 as the concentration that produces a half-maximal response. Usually Cmax stands for the peak of the concentration-time curve. What is called AUC is the area under the concentration-time curve, a measure of exposure. What is called solubility is how much of the substance goes into solution per volume.

Structures are written as SMILES. In brackets after ≈: the same amount, converted by molar mass. Activity calls are given as the source filed them. No cut-off for these calls is given here.

Turning to `CCn1c(CCCc2ccc(-c3ccc(NS(=O)(=O)c4ccccc4)cn3)cc2)nn(Cc2ccc(C(C)(C)C)cc2)c1=O`, in the series on Plasma [1], the Stability amounted to 140.6%. The half-maximal inhibitory concentration (IC50) is 15.2 µM against Estrogen receptor beta; 15 µM in [3]; 32.5 µM on Glucocorticoid receptor; more than 100 µM in series [5]; 6 µM in series [8]; 0.077 µM in series [10]. Moreover, the figures for the half-maximal effective concentration (EC50) in series [2] and in series [6] were more than 100 µM and 1.4 µM, respectively. Besides, the result in the series with Mus musculus was Active. The compound also displayed a peak concentration (Cmax) in series [4] of 1.2 µM. In series [7], this compound had an AUC of 3400 ng·h/mL. This compound returned a solubility at 24 h in series [9] of 1.5 µM (≈ 0.915 µg/mL).
Consider `CCn1c(CCCc2ccc(OC(C)(C)C(=O)O)cc2)nn(Cc2ccc(C(C)(C)C)cc2)c1=O`, for which the Drug metabolism result in the series on Plasma [11] is listed as “metabolite_detected”.
In the case of `CCn1c(CCCc2ccc(-c3ccc(NS(=O)(=O)c4ccc(-c5ccc(OC)cc5)cc4)cc3)cc2)nn(Cc2ccc(C(C)(C)C)cc2)c1=O`, the remaining at 24 h, 1 µM in series [12] is 119%. Also, the IC50 is 34.8 µM at Estrogen receptor beta; more than 100 µM in series [3]; 32 µM against Glucocorticoid receptor; more than 69 µM in series [5]; more than 100 µM in [8]; 4.8 µM in series [10]. The compound also had a peak concentration (Cmax) in series [4] of 7.2 µM. The AUC in [7] turned out to be 23000 ng·h/mL. In series [9], this compound had a solubility at 24 h of 0.082 µM (≈ 0.0586 µg/mL).

Values taken from ChEMBL document CHEMBL3259631, “Identification of the first potent, selective and bioavailable PPARα antagonist” (Bioorg Med Chem Lett, 2014).
